Experimental data: ChEMBL document CHEMBL5674876, “Epigenetic Activation of Pro-angiogenic Signaling Pathways in Human Endothelial Progenitors Increases Vasculogenesis” (Stem Cell Reports, 2017)
The source made the active and inactive calls. The rule behind the calls is not given here.

How the values were obtained:
HUVEC [1] = experiment: Effect on pro-angiogenic property in human umbilical cord derived endothelial colony forming cells assessed as cell migration treated at 330 nM for 10 hrs measured by crystal violet staining analysis based gap closure assay; type: functional
HUVEC [2] = experiment: Effect on pro-angiogenic property in human umbilical cord derived endothelial colony forming cells assessed as formation of capillary network on matrigel at 330 nM; type: functional, cell-based
Outline: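 Drug- or vehicle-pretreated ECFCs seeded at 5,000 cells/well on phenol-red-free growth-factor-reduced Matrigel in duplicate; after 24 hr stained with 5 μg/mL calcein 5 min at 37°C, imaged at 2.5×. Total tube length expressed as percentage of vehicle control ±SEM, three independent experiments.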

CC(/C=C/C(=O)NO)=C\[C@@H](C)C(=O)c1ccc(N(C)C)cc1
Activity (HUVEC [1]): Active | Activity (HUVEC [2]): Active
